This passage reports KA results from ChEMBL document CHEMBL4330152, “α-Carbonic anhydrases are strongly activated by spinaceamine derivatives” (Bioorg Med Chem, 2019).

For experiment [1], the target named is Carbonic anhydrase 1 (Homo sapiens) (UniProt P00915). The experiment in a line: Activation of human CA-1 incubated for 15 mins prior to testing by stopped flow CO2 hydrase assay. The method in brief:
(§1)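 Stopped-flow CO2 hydration at 25 °C, 10 mM Hepes pH 7.5 with 0.1 M NaClO4, phenol red 0.2 mM read at 557 nm over 10 s. CO2 1.7–17 mM. Activators (0.1 mM stocks in water) diluted in buffer down to 1 nM and preincubated 15 min with enzyme. Initial rates from ≥6 traces of first 5–10% of reaction, uncatalysed rate subtracted. Activation constants from competitive steady-state equation.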

Experiment [2] concerns the target Carbonic anhydrase 2 (Homo sapiens) (UniProt P00918). The experiment can be described thus: Activation of human CA-2 incubated for 15 mins prior to testing by stopped flow CO2 hydrase assay. The method in brief: as §1
For experiment [3], the target named is Carbonic anhydrase 4 (Homo sapiens) (UniProt P22748). The experiment can be described thus: Activation of human CA-4 incubated for 15 mins prior to testing by stopped flow CO2 hydrase assay. In short, it runs like this:
as §1

In experiment [4] the target is Carbonic anhydrase 7 (Homo sapiens) (UniProt P43166). The experiment in a line: Activation of human CA-7 incubated for 15 mins prior to testing by stopped flow CO2 hydrase assay.

Sequence of Carbonic anhydrase 4 (Homo sapiens) (P22748 whole entry): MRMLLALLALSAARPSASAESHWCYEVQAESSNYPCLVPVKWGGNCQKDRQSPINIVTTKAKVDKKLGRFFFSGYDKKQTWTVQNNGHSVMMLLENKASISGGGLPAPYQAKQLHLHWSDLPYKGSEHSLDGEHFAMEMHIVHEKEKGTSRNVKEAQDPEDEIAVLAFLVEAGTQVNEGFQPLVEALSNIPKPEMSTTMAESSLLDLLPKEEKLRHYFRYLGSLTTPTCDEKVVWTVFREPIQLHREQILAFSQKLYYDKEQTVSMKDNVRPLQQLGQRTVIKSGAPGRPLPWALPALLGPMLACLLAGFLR
Sequence of Carbonic anhydrase 1 (Homo sapiens) (P00915 2-261 limits assumed): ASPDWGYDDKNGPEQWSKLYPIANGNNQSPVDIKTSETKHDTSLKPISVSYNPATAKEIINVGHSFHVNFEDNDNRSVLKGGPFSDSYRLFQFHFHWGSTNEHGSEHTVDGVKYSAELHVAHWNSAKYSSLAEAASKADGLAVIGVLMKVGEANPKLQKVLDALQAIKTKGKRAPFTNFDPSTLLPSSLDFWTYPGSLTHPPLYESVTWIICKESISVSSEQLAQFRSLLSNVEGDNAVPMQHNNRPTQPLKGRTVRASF

For `Fc1cc(F)c(F)c(C2NCCc3nc[nH]c32)c1F` (stereo not drawn), the KA in experiment [1] was 9.92 µM; in experiment [2] it was 0.6 µM; in experiment [3], 0.52 µM; in experiment [4] it was 0.11 µM.

With `COc1ccc(C2NCCc3[nH]cnc32)cc1` (stereo not drawn), the KA in experiment [1] came to 6.01 µM; in experiment [2] it was 7.31 µM; in experiment [3] it was 6.37 µM; in experiment [4], 0.73 µM.

As for `Oc1ccccc1C1NCCc2nc[nH]c21` (stereo not drawn), the KA turned out to be 2.52 µM in experiment [1], 1.62 µM in experiment [2], 3.59 µM in experiment [3] and 0.11 µM in experiment [4].

With `COc1ccc(C2NCCc3nc[nH]c32)cc1OC` (stereo not drawn), the KA was 3.76 µM in experiment [1], 0.71 µM in experiment [2], 6.17 µM in experiment [3] and 0.26 µM in experiment [4].

In the case of `c1coc(C2NCCc3nc[nH]c32)c1` (stereo not drawn), the KA in experiment [1] was found to be 21.5 µM; in experiment [2] it was 5.12 µM; in experiment [3], 2.4 µM; in experiment [4] it was 0.095 µM.

In the case of `N#Cc1ccc(C2NCCc3nc[nH]c32)cc1` (stereo not drawn), the KA in experiment [1] was 4.89 µM; in experiment [2] it was 7.25 µM; in experiment [3] it was 5.8 µM; in experiment [4], 4.26 µM.

For the molecule `CN(C)c1ccc(C2NCCc3nc[nH]c32)cc1` (stereo not drawn), the KA in experiment [1] is 3.45 µM; in experiment [2] it was 7.44 µM; in experiment [3], 3.14 µM; in experiment [4], 0.59 µM.

For `c1ccc(C2NCCc3[nH]cnc32)cc1` (stereo not drawn), the KA in experiment [1] was determined as 8.12 µM; in experiment [2] it was 16.3 µM; in experiment [3], 63.8 µM; in experiment [4], 2.69 µM.

On to `NCCc1c[nH]cn1`, for which the KA in experiment [3] was determined as 4.03 µM; in experiment [4], 37.6 µM.

On to `COc1cc(C2NCCc3nc[nH]c32)cc(OC)c1OC` (stereo not drawn), for which the KA was found to be 9.28 µM in experiment [1], 3.26 µM in experiment [2], 2.84 µM in experiment [3] and 0.093 µM in experiment [4].

In the case of `Oc1ccc(Br)cc1C1NCCc2nc[nH]c21` (stereo not drawn), the KA stood at 4.9 µM in experiment [1], 1.03 µM in experiment [2], 10.9 µM in experiment [3] and 0.12 µM in experiment [4].

Take `Clc1ccc(C2NCCc3[nH]cnc32)cc1` (stereo not drawn): the KA was found to be 17.6 µM in experiment [1], 8.49 µM in experiment [2], 50.1 µM in experiment [3] and 0.84 µM in experiment [4].

For `Cc1ccc(C2NCCc3nc[nH]c32)cc1` (stereo not drawn), the KA turned out to be 6.27 µM in experiment [1], 17.2 µM in experiment [2], 7.06 µM in experiment [3] and 1.03 µM in experiment [4].

Take `Cc1ccc(Br)cc1C1NCCc2nc[nH]c21` (stereo not drawn): the KA in experiment [1] is 12.7 µM; in experiment [2] it was 15.5 µM; in experiment [3], 4.42 µM; in experiment [4], 0.38 µM.

In the case of `Brc1ccccc1C1NCCc2nc[nH]c21` (stereo not drawn), the KA in experiment [1] is 4.3 µM; in experiment [2], 2.8 µM; in experiment [3], 4.05 µM; in experiment [4], 0.082 µM.
